Compound activity from PubChem BioAssay.
The list is not random: actives were taken first. Their share in the collection is about 5.5%.
Cl transport mod: KCC2 (human) Cl- transport modulation; Q9H2X9; KCC2 cells, thallium flux FluoZin-2 fluorescence; B-score of Tl+ flux slope (higher = more flux/activation; lower = inhibition) at 10 µM; 190,000 tested, 2.2% active; AID 1456;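 active = thallium flux slope and its plate-corrected score both differing from the plate sample mean at a set confidence after two filtering rounds, in either direction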;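 note: slope of fluorescence scaled to starting intensity during 10 to 20 s after thallium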
Target sequence (Q9H2X9 whole entry, looked up): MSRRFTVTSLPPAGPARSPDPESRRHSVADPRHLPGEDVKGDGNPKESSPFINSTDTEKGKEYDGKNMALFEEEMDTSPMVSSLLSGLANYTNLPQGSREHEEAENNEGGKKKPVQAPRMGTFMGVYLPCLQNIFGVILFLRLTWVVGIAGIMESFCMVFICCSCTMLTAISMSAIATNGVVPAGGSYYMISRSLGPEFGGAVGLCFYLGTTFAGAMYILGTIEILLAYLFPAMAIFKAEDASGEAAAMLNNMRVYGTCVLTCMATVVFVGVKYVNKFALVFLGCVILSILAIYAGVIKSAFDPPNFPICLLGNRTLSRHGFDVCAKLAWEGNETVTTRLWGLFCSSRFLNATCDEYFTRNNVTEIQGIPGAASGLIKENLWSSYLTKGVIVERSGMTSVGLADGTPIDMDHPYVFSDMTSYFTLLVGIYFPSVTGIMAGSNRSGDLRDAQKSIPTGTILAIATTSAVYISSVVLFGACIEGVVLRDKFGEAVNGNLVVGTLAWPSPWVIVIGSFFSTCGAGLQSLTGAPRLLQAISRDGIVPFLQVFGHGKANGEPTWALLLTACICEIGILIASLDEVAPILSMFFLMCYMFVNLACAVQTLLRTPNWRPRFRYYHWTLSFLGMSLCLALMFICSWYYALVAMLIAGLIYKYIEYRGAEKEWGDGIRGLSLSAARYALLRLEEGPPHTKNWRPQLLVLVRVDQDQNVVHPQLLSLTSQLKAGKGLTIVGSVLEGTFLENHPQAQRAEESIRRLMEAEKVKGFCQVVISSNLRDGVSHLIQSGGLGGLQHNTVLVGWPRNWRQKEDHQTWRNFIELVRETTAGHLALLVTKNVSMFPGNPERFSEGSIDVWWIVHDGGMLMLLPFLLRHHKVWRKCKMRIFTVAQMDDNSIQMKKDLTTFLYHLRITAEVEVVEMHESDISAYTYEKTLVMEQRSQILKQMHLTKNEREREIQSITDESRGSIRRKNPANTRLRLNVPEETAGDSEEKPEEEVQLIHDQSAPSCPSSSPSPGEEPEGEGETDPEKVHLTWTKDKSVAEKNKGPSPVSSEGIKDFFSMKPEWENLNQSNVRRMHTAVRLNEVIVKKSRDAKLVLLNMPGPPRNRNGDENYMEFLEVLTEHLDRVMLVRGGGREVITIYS
RAM inhibit: blocks the yeast RAM network. 190,000 tested, 1.8% active. S. cerevisiae dse1pr::URA3 reporter, 5-FOA growth OD615, 2 d; analog-sensitive cbk1-as2 kinase mutant strain. inhibition, % at 50 µM;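 active = inhibition above a set limit, 3 SD over mean compound inhibition, cut at about 8.4% in these data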;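 note: 0% = DMSO-only wells with no growth and 100% = 10 µM 1-NA-PP1 full growth; inhibition rescues growth on 5-FOA so higher OD means more RAM inhibition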
WT yeast gro inh: growth inhibition of WT yeast, mitochondrial fusion screen | mitochondrial fusion phenotypic screen, WT strain | inhibition, % at 10 µM | 190,000 tested, 2.1% active | AID 1362; in the data active = inhibition above about 58%; tested in S. cerevisiae
Yeast lifespan up: yeast lifespan extension. S. cerevisiae growth with nicotinamide, OD615; deaD strain in restrictive glucose medium. inhibition of the nicotinamide effect, % at 10 µM. 130,000 tested, 0.68% active;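 active = inhibition above a set limit, placed 3 SD over the median of all compounds, cut at about 26% in these data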;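 note: 0% = nicotinamide-treated wells and 100% = cells grown without nicotinamide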
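Measured by: optical density (absorbance) at 615 nm; System: modified budding yeast, DeaD strain; Medium: restrictive CSMM-D dextrose medium; Timing: 4 h preincubation then 48 h treatment at 30 °C.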
BB579 growth dn: chemicals that inhibit yeast BB579 growth in restrictive medium (lifespan-shortening candidates); S. cerevisiae BB579 growth, OD615, 48 h; inhibition, % at 10 µM; 140,000 tested, 0.51% active; AID 804;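 active = inhibition above a set limit, 3 SD over the mean compound inhibition, cut at about 44% in these data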
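System: Saccharomyces cerevisiae DeaD strain BB579, replicative lifespan model yeast | Buffer or medium: Restrictive glucose-based CSMM-D medium | Times: 4 h preincubation and 48 h exposure at 30 °C | Detection: OD615 turbidity measurement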
Starred values were filed as active, the others as inactive; . = not tested or not shown.

SMILES | Cl transport mod | RAM inhibit | WT yeast gro inh | Yeast lifespan up | BB579 growth dn
CCOc1ccc(/C=N/OCC(=O)Nc2ccc(OCc3ccccc3)cc2)cc1OC | 1.09 | 11.3* | 3.2 | -4.0 | -25.5
Cc1nnc(SCc2ccc(F)cc2)n1NC/C=C/c1ccccc1 | -4.67* | -1.6 | 6.0 | . | -2.8
C/C=C/c1ccc(OCCCCOc2ccc(OC)cc2)c(OC)c1 | -0.0809 | 10.2* | -10.7 | -5.1 | -44.0
O=C(CS(=O)(=O)c1c[nH]c2ccccc12)N1CCCCCC1 | 0.705 | 1.5 | -36.3 | . | .
Cc1ccc(C(=O)c2c(NC(=O)c3cccnc3)sc3c2CCCC3)cc1 | -0.493 | 3.0 | 61.0* | -7.3 | -35.9
COc1cc(/C=C2/SC(=S)NC2=O)ccc1OS(=O)(=O)c1ccc(C)cc1 | 80.2* | 6.4 | 73.4* | 0.3 | -35.3
Cc1cc(S(=O)(=O)Nc2cccnc2)c(C)s1 | . | 0.8 | -16.8 | 2.2 | -21.9
O=c1c2ccccc2nc(SCc2ccccc2Cl)n1Cc1ccccc1 | . | 8.9* | 69.0* | -6.1 | -26.4
O=C(CCCN1C(=O)c2ccccc2C1=O)Nc1ccccc1 | -0.267 | . | . | . | .
CC(C)C1Cc2c(sc(NC(=S)NC(=O)c3ccccc3)c2C#N)CO1 (configuration not stated) | 1.12 | 3.6 | 10.2 | 0.5 | -10.7
CCn1c(SCC(=O)c2ccccc2)nc2sc3c(c2c1=O)CCN(C)C3 | -0.5 | . | . | . | .
Cc1csc(=Nc2cccnc2)n1CC1CCCCC1 | 0.24 | 1.7 | 73.2* | 6.6 | -33.8
Cc1nn(-c2ccccc2)c2c1C1(C(=O)N(C)c3ccccc31)C(C#N)=C(N)O2 (configuration not stated) | -0.914 | 9.8* | 8.3 | -0.5 | -33.3
CC1Cc2ccccc2N1S(=O)(=O)c1cccc(C(=O)N2CCN(c3ncccn3)CC2)c1 (configuration not stated) | -0.938 | 0.2 | 19.4 | . | .
Cc1oc2c(c1C(=O)NCc1cccnc1)C(=O)c1ccccc1C2=O | 0.549 | -0.3 | 87.8* | . | .
C#CCn1cnc2c(cnn2-c2ccc(C)c(C)c2)c1=O | . | 3.2 | 60.2* | -22.6 | -15.3
COC(=O)c1ccccc1Sc1c(/C=N/OC(=O)c2ccccc2)c(C(F)(F)F)nn1C | . | 2.7 | -2.5 | -6.2 | -6.9
Cc1ccccc1N1CCN(C2=NC(=O)/C(=C\c3cccs3)S2)CC1 | -0.0898 | 5.2 | 63.7* | -3.9 | -24.8
O=C(Nc1ccc(F)cc1)C(=O)C1C(=O)Nc2ccccc21 (configuration not stated) | 2.41 | . | . | . | .
CCc1c(C)nc(SCC(=O)c2cccs2)c(C#N)c1C | -1.14 | 2.8 | 86.3* | -9.2 | -15.2
S=C(NNc1cccc(Cl)c1)NC1CCCCC1 | 0.0281 | 3.2 | 61.2* | . | .
O=C(C1=C[C@@H](c2coc3ccccc3c2=O)C[C@@H](OCc2ccc(CO)cc2)O1)N1CCN(Cc2ccccc2)CC1 | -3.25* | -0.5 | 12.5 | . | .
CCC(C)(C)NC(=O)CN(C(=O)c1snc(C(N)=O)c1N)c1ccc2c(c1)OCCO2 | . | 3.0 | 73.4* | -0.8 | -17.3
Cc1cc(C)c2nc(N3CCC(C(=O)N4CCN(c5ncccn5)CC4)CC3)sc2c1 | -1.59 | -0.4 | 8.4 | -7.6 | -82.7
Cn1c(-c2ccc(C(C)(C)C)cc2)n[nH]c1=S | 3.93* | 0.1 | 6.3 | -10.7 | -41.3
SMILES | Cl transport mod | RAM inhibit | WT yeast gro inh | Yeast lifespan up | BB579 growth dn
CCO/C(C)=N/n1c2nc3ccccc3nc2c2c(=O)n(Cc3ccccc3Cl)c(C)nc21 | . | 8.6* | -1.2 | 12.1 | -24.0
COc1cc(/C=N/NC(=O)CCNC(=O)c2ccccc2Cl)ccc1O | -1.68 | 1.9 | -2.3 | . | .
Cc1ccccc1Cn1c(-c2cncs2)nc2ccccc21 | 0.452 | -0.1 | 39.3 | -7.7 | -70.9
COC(=O)C(=O)/C=C(\O)c1ccc(C)cc1 | . | -1.6 | -4.4 | 72.6* | -19.5
CCCn1c(C)cc(C(=O)CSc2nc3ccccc3c(=O)n2Cc2ccco2)c1C | -0.0355 | 9.3* | -58.1 | -3.4 | -17.1
O=C(O)c1ccc(-c2nc(-c3ccc(Cl)c(Cl)c3)cs2)cc1 | -2.35 | 0.4 | 74.8* | . | .
CCCCCn1c(CN2CCN(c3cc(Cl)ccc3C)CC2)nc2c1c(=O)[nH]c(=O)n2C | 0.418 | 0.9 | 65.5* | -5.0 | 3.8
Cc1ccc(-n2ncc3c(=O)n(CC#N)cnc32)cc1C | 1.25 | 0.0 | -4.1 | -10.0 | -18.1
CCOC(=O)c1sc(=S)n(-c2ccccc2)c1SC | 0.515 | 0.8 | 1.9 | -2.4 | -38.4
O=C(CS(=O)(=O)c1ccccc1)Nc1nc(-c2ccccc2)cs1 | . | 1.1 | 19.4 | -12.1 | -4.0
CCNC(=S)N/N=C/c1sccc1C | 1.53 | 0.0 | 8.5 | . | .
CCCCC(=O)NC(=S)NNC(=O)CC#N | . | -0.6 | . | -4.0 | -2.2
CCCCC(=O)NC(c1ccc([N+](=O)[O-])cc1)c1c(O)ccc2ccccc12 (configuration not stated) | -0.503 | 3.8 | 82.0* | 0.9 | -33.2
CCOc1cc(N2CCOCC2)c(OCC)cc1NC(=O)COc1ccc2ccc(=O)oc2c1 | -0.973 | 3.2 | -3.9 | 1.5 | 12.6
CN(O)/C=c1/ccc2c(n1)C(=O)C=CC=2 | 0.181 | 1.1 | -14.4 | -10.8 | 97.4*
CCOC(=O)C1(Cc2ccc(Cl)cc2)CCN(C(=O)c2cscn2)CC1 | -0.0499 | 1.7 | 5.1 | . | .
O=C(Cn1nnc(-c2ccccc2F)n1)Nc1ccc(S(=O)(=O)NC2CCCC2)cc1 | 0.428 | 1.8 | -20.0 | -10.3 | 3.9
CCc1cccc(C)c1NC(=O)C1C2CCC(O2)C1C(=O)O (configuration not stated) | 1.4 | 1.2 | -10.0 | -10.6 | -43.3
COc1cccc(N(CC(=O)N/N=C(\C)c2cccs2)S(C)(=O)=O)c1 | -0.0406 | 4.5 | -6.7 | 5.0 | -38.8
COc1ccc(NC(=S)N(CCCN2CCC(C)CC2)Cc2cccs2)cc1Cl | 0.306 | -0.8 | 15.6 | . | .
CN([C@@H](Cc1ccc(OS(=O)(=O)c2cccc3cnccc23)cc1)C(=O)N1CCN(c2ccccc2)CC1)S(=O)(=O)c1cccc2cnccc12 | 0.464 | 9.2* | -0.6 | 5.8 | -54.2
Cc1nn(C(C)C(=O)NCCCc2ccccc2)c(=O)c2cc3occc3n12 (configuration not stated) | -2.38 | 0.8 | -4.6 | -14.4 | -16.1
O=C(CN(c1ccccc1)S(=O)(=O)c1ccccc1)NCCSCc1ccco1 | -0.829 | 1.3 | -19.0 | -7.4 | -32.5
Cc1ccc(C)c(NC(=S)NNC(=O)c2ccc(Br)o2)c1 | . | 0.8 | -7.6 | -7.9 | -32.9
CC(C)CN(C(=O)c1ccco1)c1nc2ccccc2s1 | 1.11 | -0.8 | 46.3 | . | .
COc1c(OC(C)=O)ccc(/C=C/c2ccc3ccccc3n2)c1[N+](=O)[O-] | . | 0.1 | 67.9* | -19.6 | -45.1
S=C(NCCSCc1ccccc1Cl)Nc1ccccc1 | . | 6.1 | 66.6* | -8.3 | -29.8
